Measured values from the EternaBench riboswitch data.

Tested on: MS2 coat protein
Assay: apparent Kd, MS2 coat protein; higher = weaker binding; RNA-MaP array; FMN 200 µM where present
Outline: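 Each design was made on Illumina sequencing-chip clusters by stalled E. coli RNA polymerase and titrated with SNAP-549-labelled MS2 coat protein from 0.7 or 1.5 nM, doubling to 3 µM, in the absence and then the presence of constant ligand. The buffer was 100 mM Tris-HCl pH 7.5, 80 mM KCl, 4 mM MgCl2, BSA, DTT, yeast tRNA and Tween-20. The apparent Kd is the median of filtered per-cluster fits of binding curves, with green signal normalised to red-channel RNA signal and control-cluster median Fmax.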

[1] = designed as: OFF switch for flavin mononucleotide, no ligand
[2] = ligand present: flavin mononucleotide, designed as: OFF switch for flavin mononucleotide
[3] = designed as: ON switch for flavin mononucleotide, no ligand
[4] = ligand present: flavin mononucleotide, designed as: ON switch for flavin mononucleotide

| Sequence | apparent Kd [1] | apparent Kd [2] | apparent Kd [3] | apparent Kd [4] |
| --- | --- | --- | --- | --- |
| GAAUAGGCAGGAUAUACAUGAGGAUCACCCAUGUGCCUGCGAAAGGUACGUUCGAAAGGUAGAAGGGCCUAAAC | 12.1 nM | 17.1 nM |  |  |
| GAAAACAUAGGAUAUACAUGAGGAUCACCCAUGUUAAAAUAAAGAAAGGGAGAAAUAAGUAGAAGGAUGAAAAA | 33.8 nM | 34.2 nM |  |  |
| GGAUGAUAGACAGGAUAUUGAUUGUAAUUAUGUCAAGAAGGGUCUUUGAUUUAAACGACCAGUUACAUGAGGAUCACCCAUGUU |  |  | 30.7 nM | 21 nM |
| GUCGUGAGACAGGAUAUCCAAUCUAAACACGAGGGAGAAGGGUCUACAUGAGGAUCACCCAUGUGGUCUCAAAA | 17.6 nM | 21.7 nM |  |  |
| GGGCCCGGAGGAUAUACAAUGGGCCCGGGAAACCGGGUUUUACAUGAGGAUCACCCAUGUAGAAGGCCGGGUUU | 14.5 nM | 15.4 nM |  |  |
| UUGGACGUCGUAGGAGAUGUAGGAUAUUCCUACAUGAGGAUCACCCAUGUUGACAUGGAAGAAGGACAGAAGGACGAUGUCCAU |  |  | 294 nM | 8.27 nM |
| AUUUAAUUUAAUAAGAUCACAUGAGGAUCACCCAUGUUAUAAUAGGAUAUCAGCUCGUGUAGAGCUGAGAAGGAUUAUAACAUG | 66.3 nM | 35.1 nM |  |  |
| UCGAACUUUCAUGUAAUUCGCACAUGAGGAUCACCCAUGUACGAGGAUAUGUACCUGAACGGCUAACAGAAGGCGUACUGGGCA | 242 nM | 83.3 nM |  |  |
| CAAUUGGCACAGAAGGGUGACAUGAGGAUCACCCAUGUAGCGUGGCACUCAGGAGGAACCACGCCACAGGAUAUGUGCCGGCAC |  |  | 88.5 nM | 86.8 nM |
| CCCUCACAUGAGGAUCACCCAUGUCAGGAUAUCCAGCCCUACUAUAAAGCGUCUGGCGGGAGAAGGGACAGGAU | 20.9 nM | 28.5 nM |  |  |
| GAUUGACAUGAGGAUCACCCAUGUGAGGAUAUCGGCUGGACCGUGUUGGCUUGCCUUUCGAGAAGGCGCAUAGG | 37.7 nM | 42 nM |  |  |
| AAAACACAUGAGGAUCACCCAUGUAUCUGGACCAUAGGAUAUCCGCGCCCACUAGGGUAUGGAGAAGGGUGAGCCC |  |  | 161 nM | 122 nM |
| CUUCUGUAAGGAUAUGUAAAUUGCUGACCACACCAGCACCGGCAGAAGGUACAUGAGGAUCACCCAUGUGGGUU | 240 nM | 148 nM |  |  |
| GUGUACGGAGGAUAUAUAUGGGCAGGCUGACCUGCAGCUUCACAUGAGGAUCACCCAUGUAGAAGGCUGUGCAC | 31.6 nM | 132 nM |  |  |
| GUCCGGCUGCCACAGGAUAUACGUGGAUCGACAUGAGGAUCACCCAUGUAUAUCCUAAUAAUUGCGUAGAAGGGUGGUCAGCCGG |  |  | 1040 nM | 109 nM |
| CUGUGAUGGAUCCAGAAUUACAACAUGAGGAUCACCCAUGUGCAGGAUAUCGGGUUGAUAGGCGCCGAGAAGGGUAUGAUCACG | 164 nM | 140 nM |  |  |
| AGUGUAUCCCUAGGAUAUGCACAUGAGGAUCACCCAUGUAAACCCGCGCAGGCUCUUCUCAUGUCGCAGAAGGAGGGACCCGGA | 311 nM | 39.6 nM |  |  |
| UAGACCGAUGUUAGGAUAUCUGGUCGAGAAAGAAAAGAGAAGGAACAUGAGGAUCACCCAUGUACCCGGGUAAC | 15 nM | 19.2 nM |  |  |
| GCACUUAGAGUUGAACCGUUUCUAACAUGAGGAUCACCCAUGUAGGAUAUGCUAAUAGUAUUGAAGCAGAAGGACAAUAAGUGC | 4.59 nM | 5.01 nM |  |  |
| GGUAGGUUCACAGGAUAUGCUAUCCUUUGGGUAGCAGAAGGGUGAUAACAUGAGGAUCACCCAUGUCCUACCGGGCGUGAGCCC |  |  | 1120 nM | 113 nM |
| AUUAAUUUGUAGAAGGACGACUAUUAAUAUUUCGUAGGAUAUACUAUUUACAUGAGGAUCACCCAUGUUUAAAUGGAACAAUGU | 8.1 nM | 11.8 nM |  |  |
| UUAAGGGACUGAGGAUAUACAUGAAUUAUUUUUGUAGAAGGCAGAUUGUUAGUUUAUUCACUAUACAUGAGGAUCACCCAUGUU | 27.4 nM | 20.1 nM |  |  |
| UUUUUGUGAGGAUAUCAGUAGUAGAACAAUAGUACUACUACUGAGAAGGCACAUGAGGAUCACCCAUGUUCCUC | 58.1 nM | 325 nM |  |  |
| ACAUGAGGAUCACCCAUGUUAAAUUAGGAUAUAUGACUGCACAUGAGGUUCACCCAUGUUCUACCGUAGAAGGGAUAAAUAAUU |  |  | 52.6 nM | 59.4 nM |
| AGUUGGCGAGGAUAUACAUGAGGAUCACCCAUGUGAGAGAAUAAAGUGAGGAAGAAAAGUAGAAGGCGCUGACA | 47.8 nM | 154 nM |  |  |
| CAGUACUGAGGAUAUACAUGAGGAUCACCCAUGUGUUCCAGCUAGGAAACUAGCAAAAGUAGAAGGCUGUACUG | 16.9 nM | 172 nM |  |  |
| CGGGCGCGAGGAUAUACAUGAGGAUCACCCAUGUAGUGGGUUUGUUUCGGGCUUGCGUGUAGAAGGUGUGUUUG | 217 nM | 172 nM |  |  |
| AAGUGGUUUAUAUAUUUAGAUAUCAGAAGGCGUGACAUGAGGAUCACCCAUGUGGACUAACAUGACGAGGAUAUGACUAAUUGU | 30.4 nM | 39.8 nM |  |  |
